Measurements reported in ChEMBL document CHEMBL4270548, “Discovery of a potent glucokinase activator with a favorable liver and pancreas distribution pattern for the treatment of type 2 diabetes mellitus” (Eur J Med Chem, 2018).
Activity calls are given as the source filed them. No cut-off for these calls is given here.

What was measured:
[1] = AUC (0 to 1.5 hrs) in C57BL/6J mouse liver at 10 mg/kg, po administered as single dose by LC/MS/MS analysis; assay type: ADME, organism-based; parameters: time < 1.5 hr, dose 10 mg/kg, route oral; conditions: in vivo
[2] = Ratio of AUC (0 to 1.5 hrs) in C57BL/6J mouse liver to pancreas at 5 mg/kg, po administered as single dose by LC/MS/MS analysis; assay type: ADME, organism-based; conditions: in vivo
[3] = AUC (0 to 1.5 hrs) in C57BL/6J mouse liver at 30 mg/kg, po administered as single dose by LC/MS/MS analysis; assay type: ADME, organism-based; parameters: dose 30 mg/kg, time < 1.5 hr, route oral; conditions: in vivo
[4] = Ratio of AUC (0 to 1.5 hrs) in C57BL/6J mouse pancreas to plasma at 10 mg/kg, po administered as single dose by LC/MS/MS analysis; assay type: ADME, organism-based; conditions: pancreas and plasma, read-out: Ratio AUC
Mus musculus [5] = assay: Antidiabetic activity in C57BL/6J mouse assessed as increase in insulin secretion at 30 mg/kg, po measured up to 60 mins by ELISA; assay type: functional, organism-based
Outline: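 Male C57BL/6J mice (8 weeks) fasted 2 h, then dosed orally at time 0 (n = 8/group). Tail vein insulin measured at 0, 30 and 60 min by ultra-sensitive mouse insulin ELISA. Mean ± SEM, Dunnett's test.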

[6] = Ratio of AUC (0 to 1.5 hrs) in C57BL/6J mouse liver to pancreas at 10 mg/kg, po administered as single dose by LC/MS/MS analysis; assay type: ADME, organism-based; conditions: in vivo
[7] = Ratio of AUC (0 to 1.5 hrs) in C57BL/6J mouse liver to plasma in C57BL/6J mouse at 5 mg/kg, po administered as single dose by LC/MS/MS analysis; assay type: ADME, organism-based; conditions: liver and plasma, read-out: Ratio AUC
[8] = AUC (0 to 1.5 hrs) in C57BL/6J mouse liver at 5 mg/kg, po administered as single dose by LC/MS/MS analysis; assay type: ADME, organism-based; parameters: dose 5 mg/kg, time < 1.5 hr, route oral; conditions: in vivo
[9] = AUC (0 to 1.5 hrs) in C57BL/6J mouse plasma at 5 mg/kg, po administered as single dose by LC/MS/MS analysis; assay type: ADME, organism-based; parameters: time < 1.5 hr, dose 5 mg/kg, route oral
Mus musculus [10] = assay: Antidiabetic activity in po dosed C57BL/6J mouse assessed as reduction in blood glucose level administered for 15 to 30 mins prior to glucose challenge measured up to 120 mins post dose by OGTT; assay type: functional, organism-based
Outline: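 Fasted male C57BL/6J or ob/ob mice (8 weeks, n = 8/group) dosed orally in 0.5% methylcellulose 15 or 30 min before a 2 g/kg oral glucose load. Tail vein glucose measured by glucometer at −15 or −30, 0, 20, 40, 60, 90 and 120 min. Incremental glucose AUC0-120 min compared with vehicle. Mean ± SEM, Dunnett's test.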

[11] = AUC (0 to 1.5 hrs) in C57BL/6J mouse pancreas at 10 mg/kg, po administered as single dose by LC/MS/MS analysis; assay type: ADME, organism-based; parameters: dose 10 mg/kg, time < 1.5 hr, route oral; conditions: in vivo
[12] = Ratio of AUC (0 to 1.5 hrs) in C57BL/6J mouse pancreas to plasma at 5 mg/kg, po administered as single dose by LC/MS/MS analysis; assay type: ADME, organism-based; conditions: pancreas and plasma, read-out: Ratio AUC
[13] = Ratio of AUC (0 to 1.5 hrs) in C57BL/6J mouse liver to pancreas at 30 mg/kg, po administered as single dose by LC/MS/MS analysis; assay type: ADME, organism-based; conditions: in vivo
[14] = AUC (0 to 1.5 hrs) in C57BL/6J mouse plasma at 10 mg/kg, po administered as single dose by LC/MS/MS analysis; assay type: ADME, organism-based; parameters: time < 1.5 hr, dose 10 mg/kg, route oral
[15] = AUC (0 to 1.5 hrs) in C57BL/6J mouse pancreas at 5 mg/kg, po administered as single dose by LC/MS/MS analysis; assay type: ADME, organism-based; parameters: dose 5 mg/kg, time < 1.5 hr, route oral; conditions: in vivo
[16] = Ratio of AUC (0 to 1.5 hrs) in C57BL/6J mouse pancreas to plasma at 30 mg/kg, po administered as single dose by LC/MS/MS analysis; assay type: ADME, organism-based; conditions: pancreas and plasma, read-out: Ratio AUC
[17] = Ratio of AUC (0 to 1.5 hrs) in C57BL/6J mouse liver to plasma at 10 mg/kg, po administered as single dose by LC/MS/MS analysis; assay type: ADME, organism-based; conditions: liver and plasma, read-out: Ratio AUC
[18] = Ratio of AUC (0 to 1.5 hrs) in C57BL/6J mouse liver to plasma at 30 mg/kg, po administered as single dose by LC/MS/MS analysis; assay type: ADME, organism-based; conditions: liver and plasma, read-out: Ratio AUC
Mus musculus [19] = assay: Toxicity in C57BL/6J mouse assessed as hypoglycemia at 30 mg/kg, po measured up to 300 mins by glucometric method; assay type: organism-based; conditions: in vivo, 5 h
[20] = AUC (0 to 1.5 hrs) in C57BL/6J mouse pancreas at 30 mg/kg, po administered as single dose by LC/MS/MS analysis; assay type: ADME, organism-based; parameters: time < 1.5 hr, dose 30 mg/kg, route oral; conditions: in vivo
[21] = AUC (0 to 1.5 hrs) in C57BL/6J mouse plasma at 30 mg/kg, po administered as single dose by LC/MS/MS analysis; assay type: ADME, organism-based; parameters: dose 30 mg/kg, time < 1.5 hr, route oral

With `CS(=O)(=O)c1ccc([C@@H](C[C@H]2CCC(=O)C2)C(=O)Nc2cnccn2)cc1Cl` [PIRAGLIATIN] the AUC [1] was 3230 ng·h/g, the “Ratio AUC” value [2] was 2.9 and the AUC [3] was 15700 ng·h/g. The Kp [4] was 1.8, the Activity (Mus musculus [5]) was “Active” and the “Ratio AUC” value [6] was 3.2. For the same molecule, the Kp [7] was 4.2, the AUC [8] was 1470 ng·h/g and the AUC(0-t) at 1.5 h [9] was 351 ng·h/mL. The Activity (Mus musculus [10]) was “Dose-dependent effect”, the AUC [11] was 1020 ng·h/g and the Kp [12] was 1.4. The “Ratio AUC” value [13] was 3.1, the AUC(0-t) at 1.5 h [14] was 574 ng·h/mL and the AUC [15] was 505 ng·h/g. For the same molecule, the Kp [16] was 2.2, the Kp [17] was 5.6 and the Kp [18] was 6.8. The Activity (Mus musculus [19]) was “Toxic”, the AUC [20] was 5030 ng·h/g and the AUC(0-t) at 1.5 h [21] was 2330 ng·h/mL.
